Measured values reported in ChEMBL document CHEMBL2390929, “New nitric oxide donating 1,2,4-triazole/oxime hybrids: synthesis, investigation of anti-inflammatory, ulceroginic liability and antiproliferative activities” (Bioorg Med Chem, 2013).

Key:
MDA-MB-468 = assay: Cytotoxicity against human MDA-MB-468 cells assessed as cell growth at 10^-5 M after 48 hrs by SRB assay; assay type: functional; settings: MDA-MB-468, 48 h, read-out: Activity
How it was run: (§1)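 NCI 60-cell-line primary one-dose screen across nine tumour subpanels. Compound added at a single concentration of 10^-5 M and cultures incubated 48 h. Endpoint was sulforhodamine B protein staining read spectrophotometrically, with growth expressed as percent of untreated control cells.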

T47D = assay: Cytotoxicity against human T47D cells assessed as cell growth at 10^-5 M after 48 hrs by SRB assay; assay type: functional; settings: read-out: Activity
How it was run: (§2)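 NCI-60 one-dose screen across nine tumour subpanels. Each agent added once at 10^-5 M, cultures incubated 48 h. Endpoint is sulforhodamine B protein staining read spectrophotometrically. Output is percent growth of treated cells relative to untreated controls.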

BT-549 = assay: Cytotoxicity against human BT549 cells assessed as cell growth at 10^-5 M after 48 hrs by SRB assay; assay type: functional; settings: BT-549, 48 h, read-out: Activity; how it was run: as §1
MDA-MB-231 = assay: Cytotoxicity against human MDA-MB-231 cells assessed as cell growth at 10^-5 M after 48 hrs by SRB assay; assay type: functional; settings: MDA-MB-231, 48 h, read-out: Activity; how it was run: as §1
PC-3 = assay: Cytotoxicity against human PC3 cells assessed as cell growth at 10^-5 M after 48 hrs by SRB assay; assay type: functional; settings: PC-3, 48 h, read-out: Activity; how it was run: as §1
UO-31 = assay: Cytotoxicity against human UO31 cells assessed as cell growth at 10^-5 M after 48 hrs by SRB assay; assay type: functional; settings: UO-31, 48 h, read-out: Activity; how it was run: as §2
ACHN = assay: Cytotoxicity against human ACHN cells assessed as cell growth at 10^-5 M after 48 hrs by SRB assay; assay type: functional; settings: read-out: Activity; how it was run: as §1
A498 = assay: Cytotoxicity against human A498 cells assessed as cell growth at 10^-5 M after 48 hrs by SRB assay; assay type: functional; settings: A498, 48 h, read-out: Activity; how it was run: as §1
786-0 = assay: Cytotoxicity against human 786-0 cells assessed as cell growth at 10^-5 M after 48 hrs by SRB assay; assay type: functional; settings: 786-0, 48 h, read-out: Activity; how it was run: as §1
OVCAR-8 = assay: Cytotoxicity against human OVCAR8 cells assessed as cell growth at 10^-5 M after 48 hrs by SRB assay; assay type: functional; settings: OVCAR-8, 48 h, read-out: Activity; how it was run: as §1
OVCAR-3 = assay: Cytotoxicity against human OVCAR3 cells assessed as cell growth at 10^-5 M after 48 hrs by SRB assay; assay type: functional; settings: OVCAR-3, 48 h, read-out: Activity; how it was run: as §1
UACC-62 = assay: Cytotoxicity against human UACC62 cells assessed as cell growth at 10^-5 M after 48 hrs by SRB assay; assay type: functional; settings: UACC-62, 48 h, read-out: Activity; how it was run: as §2
UACC-257 = assay: Cytotoxicity against human UACC257 cells assessed as cell growth at 10^-5 M after 48 hrs by SRB assay; assay type: functional; settings: UACC-257, 48 h, read-out: Activity; how it was run: as §2
SK-MEL-2 = assay: Cytotoxicity against human SK-MEL-2 cells assessed as cell growth at 10^-5 M after 48 hrs by SRB assay; assay type: functional; settings: SK-MEL-2, 48 h, read-out: Activity; how it was run: as §1
MDA-MB-435 = assay: Cytotoxicity against human MDA-MB-435 cells assessed as cell growth at 10^-5 M after 48 hrs by SRB assay; assay type: functional; settings: MDA-MB-435, 48 h, read-out: Activity; how it was run: as §1
M14 = assay: Cytotoxicity against human M14 cells assessed as cell growth at 10^-5 M after 48 hrs by SRB assay; assay type: functional; settings: M14, 48 h, read-out: Activity; how it was run: as §1
LOX IMVI = assay: Cytotoxicity against human LOXIMVI cells assessed as cell growth at 10^-5 M after 48 hrs by SRB assay; assay type: functional; settings: read-out: Activity; how it was run: as §1
U-251 = assay: Cytotoxicity against human U251 cells assessed as cell growth at 10^-5 M after 48 hrs by SRB assay; assay type: functional; settings: U-251, 48 h, read-out: Activity; how it was run: as §2
SNB-19 = assay: Cytotoxicity against human SNB19 cells assessed as cell growth at 10^-5 M after 48 hrs by SRB assay; assay type: functional; settings: SNB-19, 48 h, read-out: Activity; how it was run: as §2
HCT-15 = assay: Cytotoxicity against human HCT15 cells assessed as cell growth at 10^-5 M after 48 hrs by SRB assay; assay type: functional; settings: HCT-15, 48 h, read-out: Activity; how it was run: as §1
NCI-H23 = assay: Cytotoxicity against human NCI-H23 cells assessed as cell growth at 10^-5 M after 48 hrs by SRB assay; assay type: functional; settings: NCI-H23, 48 h, read-out: Activity; how it was run: as §1
NCI-H226 = assay: Cytotoxicity against human NCI-H226 cells assessed as cell growth at 10^-5 M after 48 hrs by SRB assay; assay type: functional; settings: NCI-H226, 48 h, read-out: Activity; how it was run: as §1
MOLT-4 = assay: Cytotoxicity against human MOLT4 cells assessed as cell growth at 10^-5 M after 48 hrs by SRB assay; assay type: functional; settings: MOLT-4, 48 h, read-out: Activity; how it was run: as §1
Rattus norvegicus [1] = assay: Antiinflammatory activity in albino rat assessed as inhibition of carrageenan-induced paw edema at 0.28 mmol/kg, po after 4 hrs relative to control; assay type: functional
How it was run: (§3)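 Adult male albino rats (120–140 g), four per group, fasted 24 h with water allowed. Test agent suspended in 0.5% w/v aqueous CMC and given orally at 0.28 mmol/kg; controls received CMC alone. After 30 min, 0.1 mL fresh 1% carrageenan in saline was injected subplantar into the right hind paw and saline into the left. Paw thickness was measured by Vernier caliper; % inhibition = [(VR−VL)control − (VR−VL)treated]/(VR−VL)control ×100. Mean ± SEM, one-way ANOVA.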

Rattus norvegicus [2] = assay: Antiinflammatory activity in albino rat assessed as inhibition of carrageenan-induced paw edema at 0.28 mmol/kg, po after 1 hr relative to control; assay type: functional; how it was run: as §3
[3] = Induction of nitric oxide release in phosphate buffer at pH 7.4 at 0.1 mM after 6 hrs by Griess method in presence of 0.5 mM of N-acetylcysteine; assay type: physicochemical; settings: pH 7.4, 6 h, 100 µM
How it was run: (§4)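 Compound in DMF diluted to final 10^-4 M in 1:1 50 mM phosphate buffer pH 7.4/MeOH with 5×10^-4 M N-acetylcysteine, 37 °C. Aliquot mixed with Griess reagent, 10 min at room temperature, A546 read. Nitrite quantified against sodium nitrite standards (10–80 nmol/mL); NO expressed as mol/mol. n = 4 reaction mixtures per compound.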

[4] = Induction of nitric oxide release in phosphate buffer at pH 7.4 at 0.1 mM after 5 hrs by Griess method in presence of 0.5 mM of N-acetylcysteine; assay type: physicochemical; settings: pH 7.4, 5 h, 100 µM; how it was run: as §4
[5] = Induction of nitric oxide release in phosphate buffer at pH 7.4 at 0.1 mM after 4 hrs by Griess method in presence of 0.5 mM of N-acetylcysteine; assay type: physicochemical; settings: pH 7.4, 4 h, 100 µM; how it was run: as §4
[6] = Induction of nitric oxide release in phosphate buffer at pH 7.4 at 0.1 mM after 2 hrs by Griess method in presence of 0.5 mM of N-acetylcysteine; assay type: physicochemical; settings: pH 7.4, 2 h, 100 µM; how it was run: as §4
HOP-92 = assay: Cytotoxicity against human HOP92 cells assessed as cell growth at 10^-5 M after 48 hrs by SRB assay; assay type: functional; settings: HOP-92, 48 h, read-out: Activity; how it was run: as §1

Row | Structure (SMILES) | growth at 10 µM (MDA-MB-468) | growth at 10 µM (T47D) | growth at 10 µM (BT-549) | growth at 10 µM (MDA-MB-231) | growth at 10 µM (PC-3) | growth at 10 µM (UO-31) | growth at 10 µM (ACHN) | growth at 10 µM (A498) | growth at 10 µM (786-0) | growth at 10 µM (OVCAR-8) | growth at 10 µM (OVCAR-3) | growth at 10 µM (UACC-62) | growth at 10 µM (UACC-257) | growth at 10 µM (SK-MEL-2) | growth at 10 µM (MDA-MB-435) | growth at 10 µM (M14) | growth at 10 µM (LOX IMVI) | growth at 10 µM (U-251) | growth at 10 µM (SNB-19) | growth at 10 µM (HCT-15) | other results
1 | O/N=C(/CSc1nnc(-c2ccccc2)n1-c1ccccc1)c1ccccc1 | 93% | 98% | 111% | 68.4% | 82.8% | 77.4% | 117% | 49.5% | 109% | 93.2% | 92.3% | 87.7% | 87.6% | 101% | 97.5% | 103% | 104% | 82.3% | 84.8% | 101% | growth at 10 µM (NCI-H23): 103%; growth at 10 µM (NCI-H226): 95.6%; growth at 10 µM (MOLT-4): 84.8%; inhibition in vivo at 280 µmol/kg (Rattus norvegicus [1]): 79%; inhibition in vivo at 280 µmol/kg (Rattus norvegicus [2]): 60%; Activity [3]: 0.09 mol/mol; Activity [4]: 0.15 mol/mol; Activity [5]: 0.13 mol/mol; Activity [6]: 0.1 mol/mol
2 | COc1cc(-c2nnc(SC/C(=N/O)c3ccccc3)n2-c2ccccc2)cc(OC)c1OC | 119% | 88.8% | 85.3% | 93.7% | 92.1% | 69.5% | 99.3% | 98.4% | 94.7% | 98.3% | 114% | 84% | 102% | 98.3% | 104% | 108% | 91.7% | 94.1% | 95.2% | 99.1% | growth at 10 µM (NCI-H23): 92.5%; growth at 10 µM (NCI-H226): 94.1%; growth at 10 µM (HOP-92): 81.2%; growth at 10 µM (MOLT-4): 81.7%; inhibition in vivo at 280 µmol/kg (Rattus norvegicus [1]): 76%; inhibition in vivo at 280 µmol/kg (Rattus norvegicus [2]): 61%; Activity [3]: 0.15 mol/mol; Activity [4]: 0.16 mol/mol; Activity [5]: 0.14 mol/mol; Activity [6]: 0.11 mol/mol
